Test results reported in ChEMBL document CHEMBL3526002, “Tissue distribution and identification of radioactivity components at elimination phase after oral administration of [¹⁴C]CS-1036, an α-amylase inhibitor, to rats” (Drug Metab Dispos, 2013).

Key:
Parameters in all cases: dose 5 mg/kg, dosed compound name [14C]CS-1036, route oral
Conditions in all cases: in vivo
[1] = tested on: Zone of skin; assay: Drug uptake in albino F344/DuCrlCrlj rat skin at 5 mg/kg, po after 1 hr by liquid scintillation counting; assay type: ADME, organism-based
[2] = tested on: Kidney; assay: Drug uptake in albino F344/DuCrlCrlj rat kidney assessed as ng equivalent of CS-1036 at 5 mg/kg, po after 24 hrs by liquid scintillation counting; assay type: ADME, organism-based
[3] = tested on: Pancreas; assay: Drug uptake in albino F344/DuCrlCrlj rat pancreas at 5 mg/kg, po after 336 hrs by liquid scintillation counting; assay type: ADME, organism-based
[4] = tested on: Spleen; assay: Drug uptake in albino F344/DuCrlCrlj rat spleen assessed as ng equivalent of CS-1036 at 5 mg/kg, po after 168 hrs by liquid scintillation counting; assay type: ADME, organism-based
[5] = Drug uptake in albino F344/DuCrlCrlj rat bone marrow assessed as ng equivalent of CS-1036 at 5 mg/kg, po after 336 hrs by liquid scintillation counting; assay type: ADME, organism-based
[6] = Drug uptake in albino F344/DuCrlCrlj rat urinary bladder assessed as ng equivalent of CS-1036 at 5 mg/kg, po after 168 hrs by liquid scintillation counting; assay type: ADME, organism-based
[7] = tested on: Spleen; assay: Drug uptake in albino F344/DuCrlCrlj rat spleen at 5 mg/kg, po after 168 hrs by liquid scintillation counting; assay type: ADME, organism-based
[8] = tested on: Small intestine; assay: Drug uptake in albino F344/DuCrlCrlj rat small intestine at 5 mg/kg, po after 336 hrs by liquid scintillation counting; assay type: ADME, organism-based
[9] = tested on: Stomach; assay: Drug uptake in albino F344/DuCrlCrlj rat stomach at 5 mg/kg, po after 24 hrs by liquid scintillation counting; assay type: ADME, organism-based
[10] = tested on: Lung; assay: Drug uptake in albino F344/DuCrlCrlj rat lung assessed as ng equivalent of CS-1036 at 5 mg/kg, po after 4 hrs by liquid scintillation counting; assay type: ADME, organism-based
[11] = tested on: Stomach; assay: Drug uptake in albino F344/DuCrlCrlj rat stomach assessed as ng equivalent of CS-1036 at 5 mg/kg, po after 8 hrs by liquid scintillation counting; assay type: ADME, organism-based
[12] = tested on: Kidney; assay: Drug uptake in albino F344/DuCrlCrlj rat kidney at 5 mg/kg, po after 8 hrs by liquid scintillation counting; assay type: ADME, organism-based
[13] = tested on: Blood; assay: Drug uptake in albino F344/DuCrlCrlj rat blood at 5 mg/kg, po after 4 hrs by liquid scintillation counting; assay type: ADME, organism-based
Outline: (§1)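 Male F344/DuCrlCrlj rats (159–167 g; n = 3 per time point) received a single oral dose of [14C]CS-1036 at 5 mg/kg. Blood was taken from the abdominal aorta at 1, 4, 8, 24, 72, 168 and 336 h. Radioactivity was counted by LSC with external-standard efficiency correction. Results were converted to ng equivalent of CS-1036/ml using specific activity and sample volume, and reported as mean + S.D.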

[14] = tested on: Cerebrum; assay: Drug uptake in albino F344/DuCrlCrlj rat cerebrum assessed as ng equivalent of CS-1036 at 5 mg/kg, po after 4 hrs by liquid scintillation counting; assay type: ADME, organism-based
Outline: (§2)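 Single oral [14C]CS-1036 at 5 mg/kg was given to male rats (159–167 g; n = 3). Cerebrum was collected after aortic bleeding at 1, 4, 8, 24, 72, 168 or 336 h, weighed, and homogenized in 2 volumes of saline. A 0.5 ml aliquot was solubilized in Soluene-350 and counted by LSC with external-standard correction. Results are in ng equivalent/g tissue from specific activity and sample weight.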

[15] = tested on: Pancreas; assay: Drug uptake in albino F344/DuCrlCrlj rat pancreas assessed as ng equivalent of CS-1036 at 5 mg/kg, po after 1 hr by liquid scintillation counting; assay type: ADME, organism-based
[16] = tested on: Lung; assay: Drug uptake in albino F344/DuCrlCrlj rat lung at 5 mg/kg, po after 4 hrs by liquid scintillation counting; assay type: ADME, organism-based
[17] = tested on: Blood; assay: Drug uptake in albino F344/DuCrlCrlj rat blood assessed as ng equivalent of CS-1036 at 5 mg/kg, po after 168 hrs by liquid scintillation counting; assay type: ADME, organism-based; outline: as §1
[18] = Drug uptake in albino F344/DuCrlCrlj rat eyeball assessed as ng equivalent of CS-1036 at 5 mg/kg, po after 4 hrs by liquid scintillation counting; assay type: ADME, organism-based
[19] = tested on: Thymus; assay: Drug uptake in albino F344/DuCrlCrlj rat thymus at 5 mg/kg, po after 72 hrs by liquid scintillation counting; assay type: ADME, organism-based
[20] = tested on: Harderian gland; assay: Drug uptake in albino F344/DuCrlCrlj rat harderian gland assessed as ng equivalent of CS-1036 at 5 mg/kg, po after 336 hrs by liquid scintillation counting; assay type: ADME, organism-based
[21] = Drug uptake in albino F344/DuCrlCrlj rat testis at 5 mg/kg, po after 168 hrs by liquid scintillation counting; assay type: ADME, organism-based
[22] = tested on: Aorta; assay: Drug uptake in albino F344/DuCrlCrlj rat aorta at 5 mg/kg, po after 1 hr by liquid scintillation counting; assay type: ADME, organism-based
[23] = Drug uptake in albino F344/DuCrlCrlj rat eyeball at 5 mg/kg, po after 1 hr by liquid scintillation counting; assay type: ADME, organism-based
[24] = tested on: Lung; assay: Drug uptake in albino F344/DuCrlCrlj rat lung assessed as ng equivalent of CS-1036 at 5 mg/kg, po after 336 hrs by liquid scintillation counting; assay type: ADME, organism-based
[25] = Drug uptake in albino F344/DuCrlCrlj rat mandibular gland at 5 mg/kg, po after 24 hrs by liquid scintillation counting; assay type: ADME, organism-based
[26] = Drug uptake in albino F344/DuCrlCrlj rat fat at 5 mg/kg, po after 24 hrs by liquid scintillation counting; assay type: ADME, organism-based, Adipose tissue
Outline: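 Male F344/DuCrlCrlj rats (bought at 7 weeks, acclimatized 5–6 days; 159–167 g; n = 3 per time point) received a single oral dose of [14C]CS-1036 at 5 mg/kg. White adipose tissue was collected after abdominal aortic bleeding at 1, 4, 8, 24, 72, 168 or 336 h. Samples were counted by LSC with external-standard efficiency correction. Results were converted to ng equivalents per g from specific activity and sample weight.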

[27] = tested on: Blood; assay: Drug uptake in albino F344/DuCrlCrlj rat blood assessed as ng equivalent of CS-1036 at 5 mg/kg, po after 336 hrs by liquid scintillation counting; assay type: ADME, organism-based; outline: as §1
[28] = tested on: Plasma; assay: Drug uptake in albino F344/DuCrlCrlj rat plasma at 5 mg/kg, po after 72 hrs by liquid scintillation counting; assay type: ADME, organism-based
[29] = tested on: Large intestine; assay: Drug uptake in albino F344/DuCrlCrlj rat large intestine assessed as ng equivalent of CS-1036 at 5 mg/kg, po after 1 hr by liquid scintillation counting; assay type: ADME, organism-based
[30] = Drug uptake in albino F344/DuCrlCrlj rat thyroid gland assessed as ng equivalent of CS-1036 at 5 mg/kg, po after 1 hr by liquid scintillation counting; assay type: ADME, organism-based
[31] = Drug uptake in albino F344/DuCrlCrlj rat pituitary gland at 5 mg/kg, po after 24 hrs by liquid scintillation counting; assay type: ADME, organism-based
[32] = tested on: Cerebrum; assay: Drug uptake in albino F344/DuCrlCrlj rat cerebrum at 5 mg/kg, po after 72 hrs by liquid scintillation counting; assay type: ADME, organism-based; outline: as §2
[33] = tested on: Cerebellum; assay: Drug uptake in albino F344/DuCrlCrlj rat cerebellum assessed as ng equivalent of CS-1036 at 5 mg/kg, po after 1 hr by liquid scintillation counting; assay type: ADME, organism-based

Radiolabel recovery [1]: 38.3 ngequiv/g
Radiolabel recovery [2]: 16 ngequiv/g
Radiolabel recovery [3]: 25.4 ngequiv/g
Radiolabel recovery [4]: 6.2 ngequiv/g
Radiolabel recovery [5]: 11.4 ngequiv/g
Radiolabel recovery [6]: 6.6 ngequiv/g
Radiolabel recovery [7]: 18.3 ngequiv/g
Radiolabel recovery [8]: 6.54 ngequiv/g
Radiolabel recovery [9]: 118 ngequiv/g
Radiolabel recovery [10]: 10.3 ngequiv/g
Radiolabel recovery [11]: 59 ngequiv/g
Radiolabel recovery [12]: 1320 ngequiv/g
Radiolabel recovery [13]: 44.3 ngequiv/ml
Radiolabel recovery [14]: 1.4 ngequiv/g
Radiolabel recovery [15]: 11 ngequiv/g
Radiolabel recovery [16]: 37.8 ngequiv/g
Radiolabel recovery [17]: 3.52 ngequiv/ml
Radiolabel recovery [18]: 4.8 ngequiv/g
Radiolabel recovery [19]: 48.3 ngequiv/g
Radiolabel recovery [20]: 2.33 ngequiv/g
Radiolabel recovery [21]: 9.95 ngequiv/g
Radiolabel recovery [22]: 50.6 ngequiv/g
Radiolabel recovery [23]: 17.7 ngequiv/g
Radiolabel recovery [24]: 3.93 ngequiv/g
Radiolabel recovery [25]: 118 ngequiv/g
Radiolabel recovery [26]: 82.9 ngequiv/g
Radiolabel recovery [27]: 0.2 ngequiv/ml
Radiolabel recovery [28]: 14.5 ngequiv/ml
Radiolabel recovery [29]: 1080 ngequiv/g
Radiolabel recovery [30]: 7.2 ngequiv/g
Radiolabel recovery [31]: 70.8 ngequiv/g
Radiolabel recovery [32]: 8.91 ngequiv/g
Radiolabel recovery [33]: 0.79 ngequiv/g
SMILES: C[C@H]1O[C@@H](O[C@H]2[C@H](O)[C@@H](O)[C@@H](O[14C@H]3[14C@H](O)[14CH2]N[14C@@H]3[14CH2]O)O[C@@H]2CO)[C@H](O)[C@@H](O)[C@@H]1O
